# Source: ChEMBL document CHEMBL3414437, “Synthesis of CDDO-amino acid-nitric oxide donor trihybrids as potential antitumor agents against both drug-sensitive and drug-resistant colon cancer” (J Med Chem, 2015)
# Active and inactive are the calls of the source. The calls are words filed in the database; no cut-off is given here.
# How the values were obtained:
# Mus musculus [1] = assay: Toxicity in nude BALB/c mouse xenografted with FU-resistant human HCT8 cells assessed as abnormal size changes in liver at 59.4 umol/kg administered as via oral gavage daily for 21 days; type: organism-based, HCT-8; conditions: in vivo, 504 h
# Outline: (§1)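 Male BALB/c nude mice aged 6-8 weeks, implanted s.c. in the right flank with HCT-8/5-FU cells (2 × 10^6). Once tumors reached 180-200 mm3 (days 9-11), randomized to daily gavage for 21 days in cremophor-EL/DMSO/PBS (1:1:8), 0.2 mL. At the end, liver, kidney, lung and heart checked for size, colour and weight. n = 8 per group.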
# [2] = Antitumor activity against FU-resistant human HCT8 cells xenografted in nude BALB/c mouse assessed as reduction in tumor weight at 59.4 umol/kg administered as via oral gavage daily for 21 days; type: functional; conditions: HCT-8, po, 504 h
# Outline: (§2)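 Male BALB/c nude mice, 6–8 weeks old, inoculated s.c. in the right flank with HCT-8/5-FU cells (2 × 10^6). Once tumors reached 180–200 mm3 (days 9–11), mice were randomized (n = 8) to daily oral gavage for 21 days in cremophor-EL/DMSO/PBS (1:1:8). Tumor volume = W2(L/2), caliper-measured every other day, blinded; tumors weighed at end.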
# Mus musculus [3] = assay: Toxicity in nude BALB/c mouse xenografted with FU-resistant human HCT8 cells assessed as body weight level at 59.4 umol/kg administered as via oral gavage daily for 21 days (reference value: 20.8 +/- 2.2 g); type: organism-based, HCT-8; conditions: in vivo, 504 h
# Outline: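 Male BALB/c nude mice, 6-8 weeks old, inoculated s.c. in right flank with HCT-8/5-FU cells (2 × 10^6/mouse). Once tumors reached 180-200 mm3 (9-11 days post-implantation), mice were randomized and dosed by gavage daily for 21 consecutive days in cremophor-EL/DMSO/PBS (1:1:8) (vehicle alone 0.2 mL). Body weights recorded on day 1 and day 21. Organ size, color and weights were inspected for liver, kidney, lung and heart. n = 8 per group; mean ± SD.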
# Mus musculus [4] = assay: Toxicity in nude BALB/c mouse xenografted with FU-resistant human HCT8 cells assessed as abnormal size changes in heart at 17.8 to 35.7 umol/kg administered as via oral gavage daily for 21 days; type: organism-based, HCT-8; conditions: in vivo, 504 h; outline: as §1
# [5] = Toxicity in male ICR mouse assessed as mouse mortality at 2.38 x 10^3 umol/kg administered as single dose via oral gavage measured up to 14 days post treatment; type: organism-based; conditions: in vivo
# Outline: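 Female or male adult ICR mice, 10 per sex group, were randomised and given a single oral gavage dose of 2,000 mg/kg in cremophor-EL/DMSO/PBS (1:1:8). Total mortality was recorded over days 1–14, and body weight on days 0, 7 and 14 as mean ± SD.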
# Mus musculus [6] = assay: Toxicity in nude BALB/c mouse xenografted with FU-resistant human HCT8 cells assessed as abnormal weight changes in kidney at 17.8 to 35.7 umol/kg administered as via oral gavage daily for 21 days; type: organism-based, HCT-8; conditions: in vivo, 504 h; outline: as §1
# HCT-8 [7] = assay: Induction of nitric oxide release in 5-FU resistant human HCT8 cells at 150 uM incubated for 150 mins after 150 mins of pre-treatment with 0.75 uM to 192 uM pepT1 substrate Gly-Sar by Griess assay; type: functional, cell-based
# Outline: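 Cells pretreated with Gly-Sar (0.75–192 µM, nine levels) for 150 min, then given compound at 150 µM for 150 min. Intracellular nitrite in lysates measured with Griess reagent (10 min, 37 °C, 540 nm) against a sodium nitrite standard curve. Mean ± SD of three experiments.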
# Mus musculus [8] = assay: Toxicity in nude BALB/c mouse xenografted with FU-resistant human HCT8 cells assessed as abnormal size changes in liver at 17.8 to 35.7 umol/kg administered as via oral gavage daily for 21 days; type: organism-based, HCT-8; conditions: in vivo, 504 h; outline: as §1
# [9] = target: ATP-dependent translocase ABCB1 (Homo sapiens, UniProt P08183); assay: Induction of nitrosylation of P-gp protein in FU-resistant human HCT8 cells at 0.25 to 1 uM incubated for 24 hrs by Western blotting method; type: cell-based; conditions: hct-8, 24 h
# Outline: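 HCT-8/5-FU cells (1 × 10^6) treated in duplicate for 24 h with 0.25, 0.5 or 1 µM test compound or 1 µM reference, with or without PTIO. Lysates immunoprecipitated overnight at 4 °C with anti-nitrotyrosine antibody on protein G beads. Eluates blotted with specific anti-Pgp, anti-MRP1 or anti-BCRP antibodies and quantified by densitometry. Mean ± SD of three experiments.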
# HCT-8 [10] = assay: Antitumor activity against FU-resistant human HCT8 cells xenografted in nude BALB/c mouse assessed as reduction in tumor volume at 17.8 to 35.7 umol/kg administered as via oral gavage daily for 21 days; type: functional; outline: as §2
# HCT-8 [11] = assay: Antiproliferative activity against human HCT8 cells assessed as inhibition of cell proliferation at 0.125 to 0.5 uM incubated for 72 hrs after 24 hrs of pre-treatment with 0.75 uM and 1 .5 uM pepT1 substrate Gly-Sar by MTT assay; type: functional, cell-based
# Outline: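 Cells pretreated with or without Gly-Sar (0.75 or 1.5 µM) for 24 h, then given a range of compound concentrations for 72 h. Proliferation inhibition measured by MTT.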
# Mus musculus [12] = assay: Toxicity in nude BALB/c mouse xenografted with FU-resistant human HCT8 cells assessed as abnormal weight changes in heart at 17.8 to 35.7 umol/kg administered as via oral gavage daily for 21 days; type: organism-based, HCT-8; conditions: in vivo, 504 h; outline: as §1
# Mus musculus [13] = assay: Toxicity in ICR mouse assessed as mouse mortality incidence at 0.60 x 10^3 to 2.38 x 10^3 umol/kg administered as single dose via oral gavage measured up to 14 days post treatment; type: organism-based; conditions: in vivo, 336 h
# Outline: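 Adult ICR mice of either sex were randomised and given a single oral gavage dose of 500, 1000, 1500 or 2000 mg/kg in cremophor-EL/DMSO/PBS (1:1:8). Survival, behaviour, water and food intake, body weight and activity were monitored for up to 14 days. Body weights were taken on days 0, 7 and 14.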
# ATP-dependent translocase ABCB1, sequence (P08183 whole entry): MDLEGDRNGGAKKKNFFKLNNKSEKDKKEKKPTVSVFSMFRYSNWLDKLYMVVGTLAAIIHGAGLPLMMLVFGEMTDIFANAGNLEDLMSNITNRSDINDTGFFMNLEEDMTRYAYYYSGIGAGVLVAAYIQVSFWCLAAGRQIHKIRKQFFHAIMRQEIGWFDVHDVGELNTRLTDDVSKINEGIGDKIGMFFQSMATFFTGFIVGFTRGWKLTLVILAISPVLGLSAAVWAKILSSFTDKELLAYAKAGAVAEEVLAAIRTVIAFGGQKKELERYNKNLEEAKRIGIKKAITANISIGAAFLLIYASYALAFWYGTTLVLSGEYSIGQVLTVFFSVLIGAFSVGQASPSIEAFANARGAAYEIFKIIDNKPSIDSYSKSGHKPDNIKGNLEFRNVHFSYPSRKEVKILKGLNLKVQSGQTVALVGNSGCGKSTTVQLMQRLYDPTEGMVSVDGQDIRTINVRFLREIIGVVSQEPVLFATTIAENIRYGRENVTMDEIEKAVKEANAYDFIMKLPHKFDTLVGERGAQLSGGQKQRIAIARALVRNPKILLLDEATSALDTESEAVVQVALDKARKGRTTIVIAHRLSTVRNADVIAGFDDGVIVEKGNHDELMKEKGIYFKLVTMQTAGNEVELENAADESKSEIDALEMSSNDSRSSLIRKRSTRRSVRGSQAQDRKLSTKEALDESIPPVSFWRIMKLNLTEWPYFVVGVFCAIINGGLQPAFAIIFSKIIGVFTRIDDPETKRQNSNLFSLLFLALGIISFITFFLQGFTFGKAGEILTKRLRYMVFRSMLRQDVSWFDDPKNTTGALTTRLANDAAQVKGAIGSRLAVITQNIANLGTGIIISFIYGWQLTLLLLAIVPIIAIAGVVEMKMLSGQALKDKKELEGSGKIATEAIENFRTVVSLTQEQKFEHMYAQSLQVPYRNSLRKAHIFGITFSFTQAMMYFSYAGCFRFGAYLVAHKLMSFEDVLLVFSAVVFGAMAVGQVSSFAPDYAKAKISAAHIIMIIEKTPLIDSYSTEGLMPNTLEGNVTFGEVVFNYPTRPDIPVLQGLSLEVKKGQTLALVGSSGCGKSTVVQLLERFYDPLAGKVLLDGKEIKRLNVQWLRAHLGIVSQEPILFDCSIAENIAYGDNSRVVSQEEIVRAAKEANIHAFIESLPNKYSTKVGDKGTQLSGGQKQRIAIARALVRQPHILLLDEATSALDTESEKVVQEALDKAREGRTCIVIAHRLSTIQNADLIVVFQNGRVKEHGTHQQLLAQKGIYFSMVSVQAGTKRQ
SMILES,Activity (Mus musculus [1]),inhibition in vivo at 59.4 µmol/kg [2] [%],Activity (Mus musculus [3]) [g],Activity (Mus musculus [4]),mortality at 336 h [5] [%],Activity (Mus musculus [6]),Activity (HCT-8 [7]),Activity (Mus musculus [8]),Activity [9],inhibition (HCT-8 [10]),inhibition (HCT-8 [11]),Activity (Mus musculus [12]),Activity (Mus musculus [13])
COC(=O)[C@]12CCC(C)(C)C[C@H]1[C@H]1C(=O)C=C3[C@@]4(C)C=C(C#N)C(=O)C(C)(C)[C@@H]4CC[C@@]3(C)[C@]1(C)CC2 [BARDOXOLONE METHYL],Non-toxic,58.4,16.7,,,,,,,,,,
CC1(C)CC[C@]2(C(=O)NCC(=O)OCC#CCOc3no[n+]([O-])c3S(=O)(=O)c3ccccc3)CC[C@]3(C)[C@H](C(=O)C=C4[C@@]5(C)C=C(C#N)C(=O)C(C)(C)[C@@H]5CC[C@]43C)[C@@H]2C1,,,,Non-toxic,0,Non-toxic,inactive,Non-toxic,Dose-dependent effect,Dose-dependent effect,inactive,Non-toxic,Non-toxic
